Data set [1] concerns Nrf2 signal pathway. In words: Western blot of Nrf2 signal pathway proteins in HepG-2 cells. The data set is classed as cell-based.
The test system of data set [2] is CYP450 (CYP1A2/2C9/2D6/2E1/3A4). The data set can be described thus: Microsomal CYP450 activity detection. It counts as in vivo, mice. The conditions noted are these: Sch B 25.0, 50.0 and 100.0 mg/kg oral, 21 days, dose-dependent. In short, it runs like this:
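Livers came from mice dosed orally for 21 days (25.0–100 mg/kg). Livers (~2 g) were homogenised at 4°C in phosphate buffer pH 7.4 with 1.0 mM EDTA and 250 mM sucrose, spun at 9,000× g then 100,000× g, and the pellet resuspended with 250 mM glycerol. Microsomes (0.5 mg/mL) were incubated with a probe cocktail: phenacetin 10 μM, tolbutamide 100 μM, dextromethorphan 2.5 μM, chlorzoxazone 20 μM, midazolam 5 μM. Reactions ran 30 min with 1 mM NADPH and were stopped with methanol. Metabolites were measured by LC–MS/MS.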

Data set [3] deals with Nrf2 pathway. The data set can be described thus: Western blot of Nrf2 pathway proteins in mice liver tissue. The data set is classed as in vivo. To be noted: Sch B 25.0–100.0 mg/kg oral, 21 days, Western blotting. The procedure, abridged: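 Mice were dosed orally once daily for 21 days (25.0, 50.0, 100 mg/kg, in 0.5% sodium carboxymethylcellulose). Frozen liver extracts were assayed for protein by Bradford, and equal protein was run on SDS-PAGE and blotted to PVDF. Membranes were blocked in 5% nonfat milk/TBS, probed with anti-Nrf2, HO-1, NQO1, GST or GR at 4°C overnight, then HRP secondary for 1 h at room temperature. Detection was by ECL on X-ray film.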
A general note: Immunoblotting shows a protein as a band on a membrane.

Data set [4] relates to mice liver. In words: Histopathological analysis of H&E-stained mice liver sections. It counts as in vivo. In short, it runs like this: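 Mice were given test compound (25.0, 50.0, 100 mg/kg) by mouth daily for 21 days in 0.5% sodium carboxymethylcellulose and killed 24 h after the last dose. Liver was fixed in neutral buffered formalin, embedded in paraffin, cut at 5 μm and stained with H&E.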

Data set [5] deals with mice liver. The data set can be described thus: TUNEL immunofluorescence staining of mice liver. The data set is classed as in vivo. The conditions noted are these: 100 mg/kg Sch B oral, 21 days. The procedure, abridged:
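After 21 days of daily oral test compound (25.0–100 mg/kg, 0.5% sodium carboxymethylcellulose), paraffin liver sections (10 μm) were treated with 3% H2O2 in methanol for 10 min and blocked with 1% BSA/PBS for 30 min. They were incubated with […] at 4°C overnight, then Alexa Fluor donkey anti-rabbit (1:500) for 1 h at 37°C. Nuclei were stained with DAPI and sections imaged by fluorescence microscopy. n=6.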

Data set [6] deals with CYP3A. The conditions noted are these: read-out: IC50 value, inhibition of CYP3A activity; rat liver microsomes; cited from earlier work. Background: Microsomes from liver hold many membrane-bound enzymes, among them those of drug oxidation.
For data set [7], the system named is CYP3A1 mRNA. The conditions noted are these: rat primary hepatocytes, Sch B 0.1 µM; cited from earlier work.
For data set [8], the system named is P-gp–mediated efflux and CYP3A-mediated metabolism. To be noted: rat, one single dose of Sch B 0.024 mM/kg; cited from earlier work.
[9] abbreviates: Sch B 5 µM, 48-hour incubation, Western blot.

Here are results for 2 compounds from paper PMC6267698 (Drug Design, Development and Therapy, 2018).

`Nn1nnc2ccccc21` [ABT, 1-aminobenzotriazolea, reference compound]: the “effect on Sch B-induced activation of Nrf2 and GST expression” value in data set [1] (ABT 0.5 mM combined with Sch B 5 µM, 48 hours) is recorded as “suppressed”.
`COc1cc2c(c(OC)c1OC)-c1c(cc3c(c1OC)OCO3)CC(C)C(C)C2` (stereo not shown) [Sch B, Schisandrin B]: in data set [1] (setting [9]), the “HO-1 and GR protein expression” value is listed as “no changes”; the “expression of GST” value is recorded as “upregulated”; the “expression of Nrf2” value was “upregulated”. Also, the “CYP450 (CYP1A2/2C9/2D6/2E1/3A4) activities in livers of mice” value in data set [2] is “considerably increased”. Further, the “protein expression of NQO-1 and GST in mice liver” value in data set [3] is given as “dose-dependent increase”. For the same compound, the “Nrf2 expression in mice liver” value in data set [3] (dose-dependent) was “upregulated”. Also, the “centrilobular hepatocellular infiltration of lymphocytes” value in data set [4] (100 mg/kg Sch B oral, 21 days, H&E-stained liver sections) was “clearly evident”. The hepatotoxicity in mice result in data set [4] (highest dose (100 mg/kg) only, oral, 3 weeks) is listed as “mild hepatotoxicity”. In addition, the “positive TUNEL cell in liver” value in data set [5] was “very limited”. Besides, in data set [6], the IC50 is 5.51 µM. Also, the “expression of CYP3A1 mRNA” value in data set [7] was “significantly increase”. In data set [8], the tacrolimus bioavailability entry is recorded as “increase”.

What is called IC50 is the point on the concentration scale where inhibition reaches its midpoint.
